Experimental data: ChEMBL document CHEMBL4177755, “Combating Drug-Resistant Fungi with Novel Imperfectly Amphipathic Palindromic Peptides” (J Med Chem, 2018)
≈ marks a conversion by molar mass, not a printed value.

Columns and labels:
Erythrocyte = experiment: Hemolytic activity in human RBC after 1 hr; type: ADME, cell-based
Summary of the method: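 Fresh human erythrocytes, diluted 10-fold in PBS pH 7.4, were mixed with equal volumes of peptide and held 1 h at 37 °C. After centrifugation at 1000g, supernatant hemoglobin was read at 576 nm. PBS set 0% and 0.1% Triton X-100 set 100% lysis. MHC is the concentration causing 10% hemolysis. At least three experiments were run, each in technical triplicate.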

Escherichia coli [1] = experiment: Antibacterial activity against Escherichia coli 1005 after 24 hrs; type: functional; conditions: Escherichia coli, 1005, 24 h
Summary of the method: (§1)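 Broth microdilution. Mid-log bacteria in MHB at a final (0.5−1) × 10^5 CFU/mL were mixed with equal volumes of peptide serially diluted in 0.2% BSA. Plates were incubated 24 h at 37 °C and read at A492. MIC is the lowest concentration inhibiting 95% of growth. Each test was repeated at least 3 times.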

Candida albicans [2] = experiment: Fungicidal activity against Candida albicans SP3876 after 96 hrs; type: functional; conditions: SP3876, 96 h, read-out: MFC99.9
Summary of the method: (§2)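 After the 48 h, 28 °C broth microdilution in MOPS-buffered RPMI 1640 (inoculum (0.5−1) × 10^3 CFU/mL), 50 μL from each well was plated on YM agar for a further 48 h at 28 °C. MFC is the lowest concentration killing at least 99.9% of cells. Triplicate, three biological replicates.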

Candida albicans [3] = experiment: Antifungal activity against Candida albicans cgmcc 2.2086 in presence of NaCl by broth dilution method; type: functional
Candida albicans [4] = experiment: Antifungal activity against Candida albicans cgmcc 2.2086 in presence of ZnCl2 by broth dilution method; type: functional
Candida tropicalis [5] = experiment: Fungicidal activity against Candida tropicalis cgmcc 2.1975 after 96 hrs; type: functional; conditions: cgmcc 2.1975, 96 h, read-out: MFC99.9
Summary of the method: (§3)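 Wells from the 48 h, 28 °C RPMI 1640/MOPS microdilution plates were plated on YM agar and incubated a further 48 h at 28 °C. MFC is the lowest concentration killing at least 99.9% of cells. Run in triplicate with three biological replicates.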

Candida albicans [6] = experiment: Antifungal activity against Candida albicans cgmcc 2.2086 in presence of NH4Cl by broth dilution method; type: functional
Escherichia coli [7] = experiment: Antibacterial activity against Escherichia coli ATCC 25922 after 18 hrs in presence of ZnCl2 by broth dilution method; type: functional; conditions: ATCC 25922, 18 h
Candida albicans [8] = experiment: Antifungal activity against Candida albicans SP3902 after 48 hrs by broth microdilution method; type: functional; conditions: SP3902, 48 h
Summary of the method: (§4)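 Modified CLSI M27-A2 broth microdilution. Yeast at (0.5−1) × 10^3 CFU/mL in MOPS-buffered RPMI 1640 was mixed 1:1 with peptide serially diluted in 0.2% BSA and incubated 48 h at 28 °C. Absorbance was read at 492 nm; MIC is the lowest concentration inhibiting 95% of growth. Triplicate, three biological replicates.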

Candida albicans [9] = experiment: Antifungal activity against fluconazole-resistant Candida albicans 56452 after 48 hrs by broth microdilution method; type: functional; conditions: Candida albicans, 56452, 48 h; summary of the method: as §4
[10] = Cytotoxicity against HEK293T cells assessed as cell viability at 2 to 64 uM after 24 hrs by MTT assay relative to control; type: cell-based, HEK-293T; conditions: human, read-out: Activity
Summary of the method: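 MTT viability assay. RAW264.7 or HEK293T cells at (1.0−2.0) × 10^5 per well were exposed to a peptide concentration series for 24 h at 37 °C in 5% CO2. MTT was then added at 0.5 mg/mL final for 4 h; formazan was dissolved in DMSO and read at 570 nm. Results average three independent trials.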

Pichia kudriavzevii [11] = experiment: Antifungal activity against Candida krusei cgmcc 2.1857 after 48 hrs by broth microdilution method; type: functional; conditions: cgmcc 2.1857, 48 h
Summary of the method: (§5)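 Modified CLSI M27-A2 broth microdilution. Yeast were suspended in MOPS-buffered RPMI 1640 at a final (0.5−1) × 10^3 CFU/mL and mixed 1:1 with peptide serially diluted in 0.2% BSA. Plates were incubated 48 h at 28 °C and read at A492. MIC is the lowest concentration giving 95% inhibition. Run in triplicate with three biological replicates.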

Candida albicans [12] = experiment: Fungicidal activity against Candida albicans SP3902 after 96 hrs; type: functional; conditions: SP3902, 96 h, read-out: MFC99.9; summary of the method: as §2
Candida albicans [13] = experiment: Fungicidal activity against Candida albicans SP3903 after 96 hrs; type: functional; conditions: SP3903, 96 h, read-out: MFC99.9; summary of the method: as §2
Candida albicans [14] = experiment: Fungicidal activity against Candida albicans isolated from alveolar fluid after 96 hrs; type: functional; conditions: read-out: MFC99.9; summary of the method: as §2
Pichia kudriavzevii [15] = experiment: Fungicidal activity against Candida krusei cgmcc 2.1857 after 96 hrs; type: functional; conditions: cgmcc 2.1857, 96 h, read-out: MFC99.9; summary of the method: as §3
[16] = Bactericidal activity against Salmonella pullorum ATCC 7913; type: functional, Salmonella enterica subsp. enterica serovar Pullorum; conditions: Salmonella enterica, read-out: MBC99.9
Summary of the method: (§6)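 Wells from the 24 h, 37 °C MHB microdilution plates (bacteria at a final (0.5−1) × 10^5 CFU/mL; peptide diluted in 0.2% BSA) were plated on agar and incubated overnight. MBC is the lowest concentration killing >99.9% of cells. Each test was reproduced at least 3 times.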

Candida albicans [17] = experiment: Antifungal activity against Candida albicans cgmcc 2.2086 in presence of CaCl2 by broth dilution method; type: functional
Candida albicans [18] = experiment: Antifungal activity against Candida albicans 58288 after 48 hrs by broth microdilution method; type: functional; conditions: Candida albicans, 58288, 48 h; summary of the method: as §4
Candida albicans [19] = experiment: Antifungal activity against Candida albicans cgmcc 2.2086 after 48 hrs by broth microdilution method; type: functional; conditions: cgmcc 2.2086, 48 h; summary of the method: as §4
Staphylococcus aureus [20] = experiment: Bactericidal activity against Staphylococcus aureus ATCC 29213; type: functional; conditions: read-out: MBC99.9; summary of the method: as §6
Candida albicans [21] = experiment: Antifungal activity against fluconazole-resistant Candida albicans 17546 after 48 hrs by broth microdilution method; type: functional; conditions: Candida albicans, 17546, 48 h; summary of the method: as §4
Staphylococcus aureus [22] = experiment: Bactericidal activity against methicillin-resistant Staphylococcus aureus ATCC 4330; type: functional; conditions: read-out: MBC99.9
Summary of the method: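 Bacteria at (0.5−1) × 10^5 CFU/mL in MHB were exposed to serially diluted peptide (0.2% BSA) for 24 h at 37 °C, then 50 μL aliquots were plated on agar overnight. MBC is the lowest concentration killing >99.9% of cells. At least 3 repeats.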

[23] = Antibacterial activity against Salmonella pullorum ATCC 7913 after 24 hrs; type: functional, Salmonella enterica subsp. enterica serovar Pullorum; conditions: Salmonella enterica, ATCC 7913, 24 h; summary of the method: as §1
Staphylococcus aureus [24] = experiment: Bactericidal activity against Staphylococcus aureus ATCC 25923; type: functional; conditions: read-out: MBC99.9; summary of the method: as §6
Candida parapsilosis = experiment: Fungicidal activity against Candida parapsilosis cgmcc 2.3989 after 96 hrs; type: functional; conditions: Lodderomyces parapsilosis, cgmcc 2.3989, 96 h; read-out: MFC99.9; summary of the method: as §3
[25] = system: Staphylococcus epidermidis; experiment: Bactericidal activity against Staphylococcus epidermidis ATCC 12228; type: functional; conditions: read-out: MBC99.9; summary of the method: as §6
Candida tropicalis [26] = experiment: Antifungal activity against Candida tropicalis cgmcc 2.1975 after 48 hrs by broth microdilution method; type: functional; conditions: cgmcc 2.1975, 48 h; summary of the method: as §5

Row | Molecule | HC10 (Erythrocyte) | MIC95 (Escherichia coli [1]) | MFC (Candida albicans [2]) | MIC (Candida albicans [3]) | MIC (Candida albicans [4]) | MFC (Candida tropicalis [5]) | MIC (Candida albicans [6]) | MIC95 (Candida albicans [8]) | MIC95 (Candida albicans [9]) | MIC95 (Pichia kudriavzevii [11]) | MFC (Candida albicans [12]) | MFC (Candida albicans [13]) | MFC (Candida albicans [14]) | MFC (Pichia kudriavzevii [15]) | MBC [16] | MIC (Candida albicans [17]) | MIC95 (Candida albicans [18]) | MIC95 (Candida albicans [19]) | MBC (Staphylococcus aureus [20]) | MIC95 (Candida albicans [21]) | other results
1 | H-RWRWWWRWR-NH2 | > 128 µM | 2 µM | 4 µM | 16 µM | 8 µM | 2 µM | 8 µM | 8 µM | 4 µM | 4 µM | 16 µM | 8 µM | 16 µM | 8 µM | 8 µM | 32 µM | 4 µM | 8 µM | 16 µM | 1 µM | MIC (Escherichia coli [7]): 2 µM; viability at 24 h, up to 64 µM [10]: 70 to 80%; MBC (Staphylococcus aureus [22]): 2 µM; MIC95 [23]: 2 µM; MBC (Staphylococcus aureus [24]): 8 µM; MFC (Candida parapsilosis): 32 µM; MBC [25]: 8 µM; MIC95 (Candida tropicalis [26]): 2 µM
2 | H-RFRFFFRFR-NH2 | > 128 µM | 4 µM | 8 µM | 32 µM | 8 µM | 4 µM | 8 µM | 4 µM | 4 µM | 4 µM | 4 µM | 4 µM | 16 µM | 4 µM | 8 µM | 64 µM | 8 µM | 8 µM | 8 µM | 4 µM | MIC (Escherichia coli [7]): 4 µM; viability at 24 h, up to 64 µM [10]: 70 to 80%; MBC (Staphylococcus aureus [22]): 4 µM; MIC95 [23]: 2 µM; MBC (Staphylococcus aureus [24]): 8 µM; MFC (Candida parapsilosis): 32 µM; MBC [25]: 8 µM; MIC95 (Candida tropicalis [26]): 2 µM
3 | CC[C@H](C)[C@H](NC(=O)CN)C(=O)NCC(=O)N[C@@H](C)C(=O)N[C@H](C(=O)N[C@@H](CC(C)C)C(=O)N[C@@H](CCCCN)C(=O)N[C@H](C(=O)N[C@@H](CC(C)C)C(=O)N[C@H](C(=O)N[C@H](C(=O)NCC(=O)N[C@@H](CC(C)C)C(=O)N1CCC[C@H]1C(=O)N[C@@H](C)C(=O)N[C@@H](CC(C)C)C(=O)N[C@H](C(=O)N[C@@H](CO)C(=O)N[C@@H](Cc1c[nH]c2ccccc12)C(=O)N[C@H](C(=O)N[C@@H](CCCCN)C(=O)N[C@@H](CCCNC(=N)N)C(=O)N[C@@H](CCCCN)C(=O)N[C@@H](CCCNC(=N)N)C(=O)N[C@@H](CCC(N)=O)C(=O)N[C@@H](CCC(N)=O)C(N)=O)[C@@H](C)CC)[C@@H](C)CC)[C@@H](C)O)[C@@H](C)O)C(C)C)C(C)C [MELITTIN] | 0.25 µM | 2 µM (≈ 5.69 µg/mL) | 4 µM (≈ 11.4 µg/mL) | 8 µM | 4 µM | 8 µM (≈ 22.8 µg/mL) | 4 µM | 2 µM (≈ 5.69 µg/mL) | 8 µM (≈ 22.8 µg/mL) | 2 µM (≈ 5.69 µg/mL) | 2 µM (≈ 5.69 µg/mL) | 4 µM (≈ 11.4 µg/mL) | 4 µM (≈ 11.4 µg/mL) | 4 µM (≈ 11.4 µg/mL) | 2 µM (≈ 5.69 µg/mL) | 8 µM | 4 µM (≈ 11.4 µg/mL) | 4 µM (≈ 11.4 µg/mL) | 8 µM (≈ 22.8 µg/mL) | 8 µM (≈ 22.8 µg/mL) | MBC (Staphylococcus aureus [22]): 1 µM (≈ 2.85 µg/mL); MIC95 [23]: 2 µM (≈ 5.69 µg/mL); MBC (Staphylococcus aureus [24]): 4 µM (≈ 11.4 µg/mL); MFC (Candida parapsilosis): 2 µM (≈ 5.69 µg/mL); MBC [25]: 1 µM (≈ 2.85 µg/mL); MIC95 (Candida tropicalis [26]): 4 µM (≈ 11.4 µg/mL)
